Experimental data published in the array DNA melting data of Ke et al. (doi:10.1101/2024.01.08.574731).

Tests used:
[1] = melting temperature; fluorescence melt of hairpins on a sequencing array, two-state fit, raised by 9.35 °C to match UV melts; settings: sodium 0.088 M
Summary of the method: (§1)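 Bootstrapped two-state fits yielded melting temperature and folding enthalpy for library hairpins. Cy3 fluorescence, with annealed Cy3 and quencher oligos, was imaged on a sequenced MiSeq flow cell in 50 mM Na-HEPES pH 8.0, 25 mM NaCl in 2.5 °C steps up to 60 °C, and normalised to pre-quench Cy3 and to control constructs. Four replicates were combined by inverse variance, and fitted temperatures were raised by 9.35 °C to match UV melts.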

[2] = folding enthalpy; higher = less favourable; fluorescence melt of hairpins on a sequencing array, two-state fit; settings: sodium 0.088 M
Summary of the method: as §1

Sequence	Tm [1] [°C]	folding enthalpy [2] [kJ/mol]
CACATGAAAATGTG (((((....)))))	47.9	-114
GTGACCGAAAGGTTTCAC ((((((....)))..)))	34.8	-54.9
GTTCTCCCGAAAGGGAAC (((..(((....))))))	30.6	-41.5
GATGGCGAAAGCCAGATC ((((((....)))..)))	50	-65.8
GATCGATGTGTCGATC ((((((....))))))	57.9	-168
GACCCCCGAAAGGGCGTC (((.(((....))).)))	55.4	-105
GTTGTCGAAAGACACAAC ((((((....)))..)))	32.6	-46.1
GCCAACCGAAAGGTCGGC (((.(((....))).)))	59.4	-168
AGCATGAAAATGCT (((((....)))))	50	-92.7
GATGCCCGAAAGGGTATC (((.(((....))).)))	58.2	-125
GCAGGGCGAAAGCACCGC ((.(.((....)).).))	57.7	-67.1
GCCGTCGAAAGACCTGGC ((((((....)))..)))	44.7	-82.7
GTCTTGTCGAAAGACGAC (((..(((....))))))	50.4	-75.9
GCATGCCGAAAGGCTGC (((.(((....))))))	65.7	-90.4
GCCCTGGGAAACTGGGGC ((((..(....)..))))	51.5	-159
GCGTTACGAAAGTACGC (((.(((....))))))	61.1	-135
GCGATAAGTCGC ((((....))))	49.8	-79.1
GGCGCCGAAAGGCCTGCC ((((((....)))..)))	50.8	-69.4
GATCTTGCTCAAGATC ((((((....))))))	48.3	-165
GCGCGCTCGAAAGAGCGC (((..(((....))))))	66.8	-25.2
GAGCACGAAAGTGTGCTC ((((((....)))..)))	58.6	-130
GATCTGCTCCAGATC ((((((...))))))	50.4	-130
GGTAACGAAAGTTACACC ((((((....)))..)))	43.5	-58.2

Sequence	Tm [1] [°C]	folding enthalpy [2] [kJ/mol]
GCAGTGCGAAAGCCGTGC (((..((....))..)))	46.4	-88.2
GAGTACGCGAAAGCGCTC (((..(((....))))))	34.6	-42
GCAGGTGGAAACACCTAC (.(((((....))))).)	39.3	-64.6
GCTTCTGGAAACAAAAGC ((((.((....)).))))	28.8	-54.8
GGTAAATCGAAAGATACC (((..(((....))))))	30.4	-63
GGACACACGAAAGTGTCC (((..(((....))))))	57.9	-129
GGAACTGGAAACAGTCCC ((.((((....)))).))	40	-106
GTGCCCGAAAGGGACCAC ((((((....)))..)))	49.5	-47.5
GATCCGTTAACGGATC ((((((....))))))	64	-181
GAAGGGGGAAACCCCTTC (((((((....)))))))	61.5	-155
GCGGCTCTCCGC ((((....))))	55.6	-110
GTGCGTCGAAAGACCCAC (((.(((....))).)))	45.8	-110
GATCTTCGCTAAGATC ((((((....))))))	43	-143
GGTGACCGAAAGGTACC (((.(((....))))))	49	-91.3
GATCACATCCGTGATC ((((((....))))))	56.6	-192
GGACCAGAAATGGTCC ((((((....))))))	63.7	-183
GCGTTGCGAAAGCCATGC ((.(.((....)).).))	40.2	-106
GGCGTTACGAAAGTAGCC (((..(((....))))))	55	-166
GAGGAGGGAAACCTTCTC (((.(((....))).)))	42.7	-114
GTTTCCGAAAGGAACAAC ((((((....)))..)))	31.2	-57.1
GGGATCGGAAACGGTCTC (.((.((....)).)).)	39.6	-92.6
GTAGATCGAAAGATATAC (((.(((....))).)))	42.3	-136
GATTCCGAAAGGAACATC ((((((....)))..)))	25.2	-50.4

Sequence	Tm [1] [°C]	folding enthalpy [2] [kJ/mol]
GTAAAGTCGAAAGACTAC (((..(((....))))))	31.9	-49
GCACGGCGAAAGCAGGGC ((.(.((....)).).))	65.8	-151
GGCGTTCGAAAGAAGCC (((.(((....))))))	50.8	-97.3
GTGGATGGAAACGTTCAC (((.(.(....).).)))	32.4	-69.8
GACGAAGGAAACTCCGTC ((((.((....)).))))	37.7	-109
GGCTTCGAAAGAAAGCC ((((((....))).)))	55	-160
GTGTTCGAAAGAAAACAC ((((((....)))..)))	38.2	-94.7
GCATCCGAAAGGACTTGC ((((((....)))..)))	32.9	-81.3
GATCATGCCGATGATC ((((((....))))))	49.5	-171
GCATATTCGAAAGAATGC (((..(((....))))))	34	-78.2
GACTGCGAAAGCATGGTC ((((((....)))..)))	42.7	-62.4
GCAGGACCGAAAGGTTGC (((..(((....))))))	44.8	-86.5
GATCATGCAAATGATC ((((((....))))))	55.4	-166
GATCATTTGTATGATC ((((((....))))))	47.4	-150
GGGGTCCCGAAAGGGCCC (((..(((....))))))	65.3	-60.9
GATCGTACTACGATC ((((((...))))))	56.5	-152
GCGTCAAAACGC ((((....))))	51.6	-88.6
GAGGTAACGAAAGTTCTC (((..(((....))))))	29	-46.4
GTGCGGCGAAAGCCCCAC (((.(((....))).)))	47.6	-96.4
GCGCCCGAAAGGGACCGC ((((((....)))..)))	50.3	-95
TACGTGAAAACGTA (((((....)))))	43.5	-70.1
GATCGGGCGCCGATC ((((((...))))))	55	-194
GATCCGTTCCCGGATC ((((((....))))))	55.7	-182

Sequence	Tm [1] [°C]	folding enthalpy [2] [kJ/mol]
GTGATCGGAAACGATTGC (..((((....))))..)	40.5	-92.4
GCGGACTGCCGC ((((....))))	54.5	-103
GTCGCCGAAAGGCGGGAC ((((((....)))..)))	41	-28.5
GTAATGGGAAACTATTAC (((((.(....).)))))	34.5	-119
GCGTTACGAAAGTAGCGC (((.(((....))).)))	64.4	-166
GGACCCGAAAGGGAGTCC ((((((....)))..)))	49.9	-87.3
GCACTGGGAAACTGGTGC ((((..(....)..))))	48.8	-138
GCACGCTCGAAAGAGTGC (((..(((....))))))	50.2	-87.6
GATCCGGTGGCGGATC ((((((....))))))	56.5	-131
GCCTTCCGAAAGGAGGGC (((.(((....))).)))	62.2	-155
GATCGAGATATCGATC ((((((....))))))	58.7	-160
GGTTACCGAAAGGTGACC (((.(((....))).)))	58.8	-173
GAGTTGCGAAAGCACCTC (((.(((....))).)))	47	-110
GAGAACGAAAGTTCGCTC ((((((....)))..)))	53.6	-82.8
GCTTAGCGAAAGCTGCGC ((..(((....)))..))	54.9	-80.8
GCGTCTGCACGC ((((....))))	52.5	-73.7
GTTCGCGAAAGCGCAAAC ((((((....)))..)))	29	-31
GTTAAAGCGAAAGCTAAC (((..(((....))))))	35.6	-43.1
GCGCAGCGAAAGCTCCGC (((.(((....))).)))	44.7	-143
GCGTAACGAAAGTTCCGC (((.(((....))).)))	52.7	-140
GATATCCCGAAAGGGATC (((..(((....))))))	32.5	-33.7
GGGAGCGAAAGCTTCCCC ((((((....)))..)))	61	-54.1
CGATCGGAAACGAGCTCG ((((((....)))..)))	29.8	-48.2
